The nature of data set [1]: Oral bioavailability in Wistar rat at 25 mg/kg. The format is ADME, organism-based. Particulars: in vivo.
Data set [2] can be described thus: Oral bioavailability in beagle dog at 8 mg/kg. The format is ADME, organism-based, Canis lupus familiaris. The conditions noted are these: in vivo.
The subject of another data set is Liver. The experiment in a line: Drug uptake in rat liver at 50 mg/kg, po. Type of data set: ADME, organism-based. The conditions noted are these: in vivo, read-out: Drug uptake. On the set-up: dose 50 mg/kg, route oral.
The nature of data set [3]: Drug excretion in rat urine at 50 mg/kg, po. Also on record: dose 50 mg/kg, route oral. The conditions noted are these: in vivo. Type of data set: ADME, organism-based.
Data set [4] is described as follows: Drug excretion in rat bile at 50 mg/kg, po. The format is ADME, organism-based. The conditions noted are these: read-out: Drug excretion. On the set-up: dose 50 mg/kg, route oral.
Another data set concerns Liver microsome. The experiment in a line: Drug metabolism in human liver microsomes assessed as oxidative metabolism at 10 uM in presence of 1 uM sulfaphenazole CYP2C9 inhibitor. The format is ADME. An outline of the steps:
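Pooled human liver microsomes (1 mg/ml, mixed-gender, 50 donors), 10 µM Rh2, 2 mM NADPH and selective inhibitor in 100 mM potassium phosphate pH 7.4; 37°C, 60 min; ice-cold acetonitrile stop; uninhibited controls; duplicates; formation of M1-2, M1-3 and M1-4+M1-5 quantified by LC/ion-trap MSn.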

The target in the next data set is T1, Cytochrome P450 2A6 (Homo sapiens, UniProt P11509).
T1 sequence (P11509 whole entry): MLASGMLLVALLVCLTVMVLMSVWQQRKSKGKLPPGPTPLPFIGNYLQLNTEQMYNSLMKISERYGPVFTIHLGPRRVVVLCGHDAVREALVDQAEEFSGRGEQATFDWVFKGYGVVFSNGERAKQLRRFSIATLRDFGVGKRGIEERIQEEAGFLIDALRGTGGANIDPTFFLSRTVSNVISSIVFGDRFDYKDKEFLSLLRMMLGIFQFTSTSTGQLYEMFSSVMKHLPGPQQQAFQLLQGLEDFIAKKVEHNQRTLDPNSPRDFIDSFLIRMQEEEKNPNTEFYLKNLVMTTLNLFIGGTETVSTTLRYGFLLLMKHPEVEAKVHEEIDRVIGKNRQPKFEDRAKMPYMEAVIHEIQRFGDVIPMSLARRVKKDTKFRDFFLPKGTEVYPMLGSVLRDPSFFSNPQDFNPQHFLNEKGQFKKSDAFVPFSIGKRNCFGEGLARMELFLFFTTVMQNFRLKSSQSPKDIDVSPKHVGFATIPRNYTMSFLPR
Put plainly: Drug metabolism in human recombinant CYP2A6 mediated oxidative metabolism at 10 uM. The format is ADME. The conditions noted are these: recombinant enzyme. Summed up:
(§1)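 Recombinant human P450 at 50 nM incubated with 10 µM Rh2 and 2 mM NADPH in 100 mM potassium phosphate pH 7.4, 37°C, 60 min; ice-cold acetonitrile stop; duplicates; metabolites detected by LC/ion-trap MSn.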

In another data set the target is T2, Cytochrome P450 2B6 (Homo sapiens, UniProt P20813).
T2 sequence (P20813 whole entry): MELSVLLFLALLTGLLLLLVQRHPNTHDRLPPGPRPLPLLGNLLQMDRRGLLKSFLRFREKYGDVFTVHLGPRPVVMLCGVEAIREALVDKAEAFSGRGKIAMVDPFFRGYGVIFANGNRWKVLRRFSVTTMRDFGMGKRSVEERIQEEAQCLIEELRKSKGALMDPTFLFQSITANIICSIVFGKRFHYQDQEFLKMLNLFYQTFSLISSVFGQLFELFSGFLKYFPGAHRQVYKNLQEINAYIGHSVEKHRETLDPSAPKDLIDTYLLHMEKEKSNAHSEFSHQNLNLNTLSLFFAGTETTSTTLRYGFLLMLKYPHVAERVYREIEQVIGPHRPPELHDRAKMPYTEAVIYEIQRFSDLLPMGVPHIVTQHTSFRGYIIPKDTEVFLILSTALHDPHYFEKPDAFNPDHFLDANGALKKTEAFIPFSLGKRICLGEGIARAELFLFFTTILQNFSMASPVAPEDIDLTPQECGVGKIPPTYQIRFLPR
The experiment in a line: Drug metabolism in human recombinant CYP2B6 mediated oxidative metabolism at 10 uM. Type of data set: ADME. Particulars: recombinant enzyme. Summed up: as §1

The target of another data set is Cytochrome P450 2C19 (Homo sapiens, UniProt P33261). The experiment in a line: Drug metabolism in human recombinant CYP2C19 mediated oxidative metabolism at 10 uM. The conditions noted are these: recombinant enzyme. Type of data set: ADME. An outline of the steps: as §1
The next data set deals with Cytochrome P450 2E1 (Homo sapiens, UniProt P05181). The experiment in a line: Drug metabolism in human recombinant CYP2E1 mediated oxidative metabolism at 10 uM. The format is ADME. Particulars: recombinant enzyme. Summed up: as §1
Another data set deals with T3, Cytochrome P450 4A11 (Homo sapiens, UniProt Q02928).
T3 sequence (Q02928 whole entry): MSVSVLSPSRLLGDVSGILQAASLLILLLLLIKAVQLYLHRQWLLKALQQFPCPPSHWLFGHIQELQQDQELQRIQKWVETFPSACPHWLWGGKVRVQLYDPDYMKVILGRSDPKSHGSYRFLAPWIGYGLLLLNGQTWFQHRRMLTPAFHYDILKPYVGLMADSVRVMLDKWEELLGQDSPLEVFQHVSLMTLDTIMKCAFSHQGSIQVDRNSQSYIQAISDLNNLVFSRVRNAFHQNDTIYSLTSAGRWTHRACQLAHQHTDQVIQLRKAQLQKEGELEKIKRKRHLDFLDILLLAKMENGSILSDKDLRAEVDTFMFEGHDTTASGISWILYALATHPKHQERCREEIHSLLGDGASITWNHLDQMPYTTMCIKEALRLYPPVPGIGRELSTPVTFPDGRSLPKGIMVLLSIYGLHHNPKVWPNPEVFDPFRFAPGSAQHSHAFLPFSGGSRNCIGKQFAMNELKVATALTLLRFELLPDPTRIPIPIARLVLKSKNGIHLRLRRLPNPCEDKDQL
Put plainly: Drug metabolism in human recombinant CYP4A11 mediated oxidative metabolism at 10 uM. Type of data set: ADME. Particulars: recombinant enzyme. Summed up: as §1

Data set [5] in a line: Drug metabolism in cynomolgus monkey liver microsomes assessed as (2S)-2-amino-5-((2R)-1-(carboxymethylamino)-3-((6S)-2,6-dihydroxy-6-((3S,5R,8R,9R,10R,12R,13R,14R,17S)-12-hydroxy-4,4,8,10,14-pentamethyl-3-((2R,3R,4S,5S,6R)-3,4,5-trihydroxy-6-(hydroxymethyl)tetrahydro-2H-pyran-2-yloxy)hexadecahydro-1H-cyclopenta[a]phenanthren-17-yl)-2-methylheptan-3-ylthio)-1-oxopropan-2-ylamino)-5-oxopentanoic acid formation at 10 uM by LC/MS analysis in presence of 1 uM ketoconazole. Type of data set: ADME, Macaca fascicularis. An outline of the steps: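 Cynomolgus monkey liver microsomes (1 mg/ml) with 2 mM GSH, 10 µM Rh2 and 1.0 µM ketoconazole preincubated 10 min before adding 2 mM NADPH; GSH conjugate measured by LC/ion-trap MSn peak area; duplicates.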
(In general: Liver microsomes are a subcellular fraction often used to study metabolism.)

Where only a bound is given, the exact number is not on record here.

Sequence of Cytochrome P450 2C19 (P33261 whole entry): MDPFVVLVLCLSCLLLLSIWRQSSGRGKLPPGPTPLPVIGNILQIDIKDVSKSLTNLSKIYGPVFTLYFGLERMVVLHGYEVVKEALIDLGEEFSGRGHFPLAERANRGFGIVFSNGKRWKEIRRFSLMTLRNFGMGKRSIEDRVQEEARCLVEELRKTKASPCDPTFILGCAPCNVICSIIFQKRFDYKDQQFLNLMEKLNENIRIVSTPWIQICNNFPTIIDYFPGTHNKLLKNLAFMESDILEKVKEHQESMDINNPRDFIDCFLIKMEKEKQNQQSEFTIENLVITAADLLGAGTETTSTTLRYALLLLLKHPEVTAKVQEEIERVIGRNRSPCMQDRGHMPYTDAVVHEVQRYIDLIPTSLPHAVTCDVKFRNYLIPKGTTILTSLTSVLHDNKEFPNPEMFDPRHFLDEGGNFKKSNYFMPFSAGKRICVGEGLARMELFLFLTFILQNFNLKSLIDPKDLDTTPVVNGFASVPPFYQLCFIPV
Sequence of Cytochrome P450 2E1 (P05181 whole entry): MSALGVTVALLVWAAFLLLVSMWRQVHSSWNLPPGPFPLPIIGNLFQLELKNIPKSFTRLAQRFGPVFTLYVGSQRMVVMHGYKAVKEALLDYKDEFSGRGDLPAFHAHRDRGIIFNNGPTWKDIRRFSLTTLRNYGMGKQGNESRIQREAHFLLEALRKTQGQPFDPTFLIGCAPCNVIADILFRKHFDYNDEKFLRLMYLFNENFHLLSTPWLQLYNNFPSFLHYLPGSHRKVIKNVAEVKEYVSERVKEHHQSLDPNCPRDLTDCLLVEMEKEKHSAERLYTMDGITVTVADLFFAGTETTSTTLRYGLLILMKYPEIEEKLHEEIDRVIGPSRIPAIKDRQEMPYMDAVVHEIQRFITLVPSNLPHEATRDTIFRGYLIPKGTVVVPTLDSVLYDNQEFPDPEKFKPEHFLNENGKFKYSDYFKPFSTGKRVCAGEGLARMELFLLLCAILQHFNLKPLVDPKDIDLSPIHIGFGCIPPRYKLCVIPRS

`CC(C)=CCC[C@](C)(O)[C@H]1CC[C@]2(C)[C@@H]1[C@H](O)C[C@@H]1[C@@]3(C)CC[C@H](O[C@@H]4O[C@H](CO)[C@@H](O)[C@H](O)[C@H]4O)C(C)(C)[C@@H]3CC[C@]12C` [GINSENOSIDE RH2]: the bioavailability (in general, dose-corrected exposure relative to a reference, in per cent) was found to be 28% in [1] and 55% in [2]. For the same compound, in the data set with Liver, the concentration stood at 60 µM. Also, in [3], the Drug excretion result is “metabolite_not_detected”. Also, the dose excreted in data set [4] is less than 10%. Besides, the Drug metabolism entry is given as “metabolite_detected” with Liver microsome; “metabolite_not_detected” on Cytochrome P450 2A6; “metabolite_not_detected” at Cytochrome P450 2B6; “metabolite_not_detected” at Cytochrome P450 2C19; “metabolite_not_detected” at Cytochrome P450 2E1; “metabolite_not_detected” on Cytochrome P450 4A11. In [5], the Drug metabolism entry was “metabolite_not_detected”.
